Assay results published in ChEMBL document CHEMBL3813595, “Discovery of novel 5,6,7,8-tetrahydro[1,2,4]triazolo[4,3-a]pyridine derivatives as γ-secretase modulators (Part 2)” (Bioorg Med Chem, 2016).

Experiments:
[1] = Lipophilicity, logD of compound at pH 7.4 by retention time-based reverse phase chromatographic analysis; type: physicochemical; details: buffer
[2] = Drug uptake in C57BL/6J mouse cortex at 6 mg/kg, po after 3 hrs by LC/MS/MS analysis; type: ADME, organism-based; details: read-out: Drug uptake
Procedure, shortened: (§1)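 Male C57BL/6J mice, 9 weeks old, fed, n = 3, given a single oral dose of 6 mg/kg in 0.5% methylcellulose. Plasma and cortex collected at 3 h. Cortex homogenized in saline. Samples deproteinized with MeCN containing an internal standard, then diluted in ammonium formate/acetonitrile with 0.2% formic acid for analysis.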

[3] = Drug uptake in C57BL/6J mouse plasma at 6 mg/kg, po after 3 hrs by LC/MS/MS analysis; type: ADME, organism-based; procedure, shortened: as §1
Cortex [4] = test: Drug uptake in APP-transgenic Tg2576 mouse cortex at 3 to 6 mg/kg, po administered as single dose after 18 hrs by LC/MS/MS analysis; type: ADME, organism-based; details: in vivo, BLD = below limit of detection
Cortex [5] = test: Drug uptake in APP-transgenic Tg2576 mouse cortex at 3 to 6 mg/kg, po administered as multiple dose by LC/MS/MS analysis; type: ADME, organism-based; details: in vivo
Plasma = test: Drug uptake in APP-transgenic Tg2576 mouse plasma at 3 to 6 mg/kg, po administered as multiple dose by LC/MS/MS analysis; type: ADME, organism-based; details: in vivo

| Structure (SMILES) | chromatographic logD [1] | also measured |
| --- | --- | --- |
| COc1cc(-c2nnc3n2CCCC3(c2ccc(Cl)c(Cl)c2)C(C)(C)O)ccc1-c1cnc(C)o1 (configuration not stated) | 3.7 |  |
| COc1cc(-c2nnc3n2CCCC3(Oc2cc(F)c(F)c(F)c2)C(C)(C)O)ccc1-c1cnc(C)o1 (configuration not stated) | 3.2 |  |
| COc1cc(-c2nnc3n2CCCC3(OC)c2ccc(Cl)c(Cl)c2)ccc1-c1cnc(C)o1 (configuration not stated) | 3.7 |  |
| COc1cc(-c2nnc3n2CCCC3(O)c2ccc(Cl)c(Cl)c2)ccc1-c1cnc(C)o1 (configuration not stated) | 2.9 |  |
| COc1cc(-c2nnc3n2CCCC3(Oc2ccc(F)c(F)c2)C(C)(C)O)ccc1-c1cnc(C)o1 (configuration not stated) | 2.8 |  |
| COc1cc(-c2nnc3n2CCC[C@]3(Oc2cc(F)c(F)c(F)c2)C(C)(C)O)ccc1-c1cnc(C)o1 | 3.2 | concentration at 3 h [2]: 677 ng/g; concentration at 3 h [3]: 3310 ng/mL; Drug uptake (Cortex [4]): BLD; Drug uptake (Cortex [5]): Not Active; Drug uptake (Plasma): Not Active |
| COc1cc(-c2nnc3n2CCCC3(CNC(C)=O)c2ccc(Cl)c(Cl)c2)ccc1-c1cnc(C)o1 (configuration not stated) | 3.2 |  |
| COc1cc(-c2nnc3n2CCC[C@@]3(Oc2cc(F)c(F)c(F)c2)C(C)(C)O)ccc1-c1cnc(C)o1 | 3.2 |  |
| COc1cc(-c2nnc3n2CCCC3(CN)c2ccc(Cl)c(Cl)c2)ccc1-c1cnc(C)o1 (configuration not stated) | 3.1 |  |

Now from value to compound, other results behind:

| chromatographic logD [1] | Structure (SMILES) | also measured |
| --- | --- | --- |
| 2.5 | COc1cc(-c2nnc3n2CCCC3(CO)Cc2ccc(F)c(F)c2)ccc1-c1cnc(C)o1 (configuration not stated) |  |
| 2.3 | COc1cc(-c2nnc3n2CCCC3(Cc2ccc(F)c(F)c2)C(N)=O)ccc1-c1cnc(C)o1 (configuration not stated) |  |
| 2.9 | COc1cc(-c2nnc3n2CCCC32OCc3c(cccc3C(F)(F)F)N(CC(F)(F)F)C2=O)ccc1-c1cnc(C)o1 (configuration not stated) |  |
| 2.5 | COc1cc(-c2nnc3n2CCCC32COc3ccccc3N(CC(F)(F)F)C2=O)ccc1-c1cnc(C)o1 (configuration not stated) |  |
| 3 | COc1cc(-c2nnc3n2CCCC3(Cc2ccc(F)c(F)c2)C(=O)NCC(F)(F)F)ccc1-c1cnc(C)o1 (configuration not stated) |  |
| 2.6 | COc1cc(-c2nnc3n2CCCC3(Cc2ccc(F)c(F)c2)C(C)=O)ccc1-c1cnc(C)o1 (configuration not stated) |  |
| 3 | COc1cc(-c2nnc3n2CCCC3(Cc2ccc(F)c(F)c2)C(C)(C)O)ccc1-c1cnc(C)o1 (configuration not stated) |  |
| 2.9 | COc1cc(-c2nnc3n2CCCC3(Cc2ccc(F)c(F)c2)C(=O)N(C)CC(F)(F)F)ccc1-c1cnc(C)o1 (configuration not stated) |  |
| 2.8 | COc1cc(-c2nnc3n2CCCC32OCc3c(Cl)cccc3N(CC(F)(F)F)C2=O)ccc1-c1cnc(C)o1 (configuration not stated) |  |
| 2.2 | COc1cc(-c2nnc3n2CCCC32OCc3ccccc3N(CC(F)(F)F)C2=O)ccc1-c1cnc(C)o1 (configuration not stated) |  |
| 2.4 | COc1cc(-c2nnc3n2CCCC32Cc3ccccc3N(CC(F)(F)F)C2=O)ccc1-c1cnc(C)o1 (configuration not stated) |  |
| 2.2 | COc1cc(-c2nnc3n2CCCC32C(=O)N(CC(F)(F)F)c3ccccc32)ccc1-c1cnc(C)o1 (configuration not stated) |  |
| 2.9 | COc1cc(-c2nnc3n2CCCC3(c2ccc(F)c(F)c2)C(C)(C)O)ccc1-c1cnc(C)o1 (configuration not stated) |  |
